According to the EternaBench riboswitch data:

Tested on: MS2 coat protein
Assay: apparent Kd, MS2 coat protein; higher = weaker binding; RNA-MaP array; FMN 200 µM where present
In short: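 The titrant was SNAP-549-labelled MS2 coat protein, run from 0.7 or 1.5 nM in doubling steps to 3 µM. It was applied to designs transcribed by stalled E. coli RNA polymerase on Illumina sequencing-chip clusters, without ligand first and then with constant ligand, in 100 mM Tris-HCl pH 7.5, 80 mM KCl, 4 mM MgCl2, BSA, DTT, yeast tRNA and Tween-20. The apparent Kd is the median of filtered per-cluster binding-curve fits, with green signal normalised to red-channel RNA signal and control-cluster median Fmax.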

[1] = designed as: ON switch for flavin mononucleotide, no ligand
[2] = ligand present: flavin mononucleotide, designed as: ON switch for flavin mononucleotide
[3] = designed as: OFF switch for flavin mononucleotide, no ligand
[4] = ligand present: flavin mononucleotide, designed as: OFF switch for flavin mononucleotide

Sequence	apparent Kd [1]	apparent Kd [2]	apparent Kd [3]	apparent Kd [4]
GGGUACAUCGGAGGAUAUCCUGUAAAUACAUGAGGAUCACCCAUGUCGAUGGAGACAUCGGAGAUUGAGAAGGCCGAUGUACCG	35 nM	6.74 nM		
GGAGCCGGCACCGAGGAUAUUCAUAUUAAAACAUGAGGAUCACCCAUGUGGGCCAGAAGGCCUUGGGAGAAGGCGGAUCGGCUCG	305 nM	30 nM		
AAAACGUGAGGAUAUCCAAUAUAUGACAUGAGGAUCACCCAUGUUUCCACUCGUACCUCCGGAGAAGGCACUUUUU			54.6 nM	44.9 nM
AAACAUGUCCGAGGAUAUCUGGAAACAUUUUCAAGAGAAGGCGGACAUGAGGAUCACCCAUGUCUCUCCUCAUCAAAUCCAAGU			21.4 nM	148 nM
AAUACAUGAGGAUCACCCAUGUAAAGAUCUGUUAAUAGAUGUGAGGAUAUACUAAAUUUUAGGUAGUAGAAGGCACUGGGUACA	22.1 nM	26 nM		
UAUGAGCGAGGAUAUGCUUGGGACGUCGUUCUUGCGGCGAGACAUGAGGAUCACCCAUGUAGAAGGCGCGAGCG			18.4 nM	18.5 nM
ACGCCCUGAGGAUAUCUCAUCCCGCACAUGAGGAUCACCCAUGUUCUCCUCCGGGCUCCGAGAGAAGGCAGGCCCA			54.7 nM	95.2 nM
CUCUUGUCAGGAUAUUAUGGACGAUAGCAGGACUACGUCAGUGAGAAGGGACAUGAGGAUCACCCAUGUAAAAU			82 nM	67.2 nM
UGUGCUAUGUAGAAGGCAGAUCUGAUUCAGAUCUGAGGAUAUACAUGAGGAUCACCCAUGUUAUGCACCAGCACGAGAGUGCAC			7.89 nM	17.1 nM
AAAUAGCAUGAGGAUAUUGGACUGGAUUCAGUACGAGAAGGCAUGACAUGAGGAUCACCCAUGUUUUGUUGGGA			51.7 nM	202 nM
AAUGAGUUUCUCACACUGUUCACAUGAGGAUCACCCAUGUACAGAAGGUAGAGACUUCCGGUCGCUAAGGAUAUGUAGAGGGUC			5.05 nM	6.01 nM
AAAAGACAUGAGGAUCACCCAUGUAAAAACAUAGGAGGAUAUGUUUGGAAACUAGACUGAACAGAAGGCCUUUGUC	22.9 nM	17 nM		
GUAGCAUACCGAGGAUAUUCAGGGCUUAAAUAAACAUGAGGAUCACCCAUGUGGCGAAAGCCUAGGGAGAAGGCGGAAUGCUAC	14.6 nM	13.4 nM		
GUCGAAACCAUACUAGUCGACGGUCAGGAUAUACAUGAGGAUCACCCAUGUGCUAUUGAUACUAUGUAGAAGGGACCCACCGCA			15 nM	24.6 nM
AAUAACAGAGGAUAUACUAUUUUAUGUGUUUAUUGUUUUGAACAUGAGGAUCACCCAUGUAGAAGGCUGAUUGA			47.8 nM	56.3 nM
AAGAGAAGAACUGAGGAUAUCAGGGAUGGUACAUGAGGAUCACCCAUGUUGGCAAGCGAAGAAACUGAGAAGGCAGAGAAGAAGAA	80.3 nM	48.1 nM		
GUAUAUAGUGUGAGGAUAUGCUGGUCCUUGGAUCAGCAGAAGGCACAUGAGGAUCACCCAUGUAGUUAAAUAUA			34.4 nM	82 nM
UUUAUACAUGAGGAUCACCCAUGUUAGGAUAUGGCUUUAAUGCCGCCGUCAUUAUCCGCCAGAAGGGACGUGUC			32.2 nM	30.4 nM
UAUAAUUAGUAGAAGGACGGAGAGUAAGAAGUCGUAGGAUAUACAUAAGACAUGAGGAUCACCCAUGUGUGUAUGUUGGGUAGG			6.76 nM	6.7 nM
AUACCUUAUGAGAAGGCGAUCAUGAAACAUGAUCGAGGAUAUCAUGUAAACAUGAGGAUCACCCAUGUAUGGGUAUUAUGGUAU	57.4 nM	10.9 nM		
AAUGUUUGAUUCCACUUAUACAUGAGGAUCACCCAUGUUAUCGAGGAUAUGCAUUAAAGUGUUUAGCAGAAGGCGAUGUAAUUG			7.42 nM	23.6 nM
GUGGGUGAUGGAGGAUAUGACGACGGGUUUUACAUGAGGAUCACCCAUGUGGCGUUCCGCAAAAGUCAGAAGGCCAGGUAUACU	332 nM	40.6 nM		
AUCAGCUCGUCAGGAUAUACAUCACUGCUUCGGCAGUGUGGUAAGGUCACAUGAGGAUCACCCAUGUAGAAGGGACGAGCUGAU			8.48 nM	106 nM
AAUUCACAUGAGGAUCACCCAUGUCAGGAUAUGGUUUUAUUUUUUUCUUUUCUUGAUUCCAGAAGGGACAGCUA			108 nM	59.2 nM
CGUAGGAUCCAGAAGGCAUGAACAUGAGGAUCACCCAUGUCAAUAGACAUGAGGAUAUGGAUCCUACGAAAAGUGCGAAAGCAC	31.8 nM	5.94 nM		
UUUGGUUUGCGAGGAUAUGCUUUUAGUAAGUUAGCAGAAGGCGCGUUACAUAGAACCUCUUGUUACAUGAGGAUCACCCAUGUU			88.2 nM	95 nM
UGAGGACAUGAGGAUCACCCAUGUAGGCCACAAUCAGGAUAUGCAUUAAGGUACCUAAGAGUAGAAGGGAUUCGAG	82.1 nM	75.6 nM		
GUGUACAUUCGAGGAUAUCGGAGAGAGAUCAUUCGAGAAGGCGAUUCAUGAUGUAUUAUCCUGGACAUGAGGAUCACCCAUGUG	109 nM	74.6 nM		
